Data reported in ChEMBL document CHEMBL1151448, “Comparative antianaerobic activities of doripenem determined by MIC and time-kill analysis” (2008).
≈ marks a conversion by molar mass, not a printed value. Calls of active or inactive are those of the source. The calls are words filed in the database; no cut-off is given here.

Experiments:
Fusobacterium nucleatum [1] = assay: Antimicrobial activity against beta lactamase-positive Fusobacterium nucleatum isolated from intra-abdominal infection and pelvic inflammatory disease patients after 48 hrs by time kill analysis; type: functional
How it was run: (§1)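 The MIC was read by inspecting macrodilution time-kill tubes. Vials held prereduced brucella broth with 5% laked horse blood cells, hemin 5 μg/ml and vitamin K1 1 μg/ml. Final inoculum was 10^6–10^7 CFU/ml, prepared inside the anaerobe chamber. Vials were incubated 48 h at 35°C in a shaking water bath.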

Porphyromonas gingivalis = assay: Antimicrobial activity against Porphyromonas gingivalis isolated from intra-abdominal infection and pelvic inflammatory disease patients after 48 hrs by agar dilution method; type: functional
How it was run: (§2)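 CLSI agar dilution on brucella blood agar supplemented with laked sheep blood, hemin and vitamin K. Inocula of about 1 × 10^5 CFU/spot were applied by Steers replicator, and plates were incubated 48 h at 35°C in an anaerobic glove box. MIC was the concentration giving marked growth reduction versus the anaerobic control plate. QC strains were included each run, and β-lactamase was detected by Cefinase disk.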

Clostridium cadaveris = assay: Antimicrobial activity against Clostridium cadaveris isolated from intra-abdominal infection and pelvic inflammatory disease patients after 48 hrs by agar dilution method; type: functional; how it was run: as §2
Clostridioides difficile [2] = assay: Bactericidal activity against Clostridium difficile isolated from intra-abdominal infection and pelvic inflammatory disease patients assessed as bacterial killing at 2 times MIC after 48 hrs by time kill analysis; type: functional
How it was run: (§3)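 Macrodilution time-kill in prereduced brucella broth with 5% laked horse blood, hemin 5 μg/ml and vitamin K1 1 μg/ml, at final inoculum 10^6–10^7 CFU/ml. […] Viable counts were taken at 6, 12, 24 and 48 h on plates incubated 48 h anaerobically. 99.9% kill was taken as bactericidal.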

Prevotella intermedia [3] = assay: Antimicrobial activity against beta lactamase-positive Prevotella intermedia isolated from intra-abdominal infection and pelvic inflammatory disease patients after 48 hrs by agar dilution method; type: functional; how it was run: as §2
[4] = system: Peptoniphilus asaccharolyticus; assay: Antimicrobial activity against Peptoniphilus asaccharolyticus isolated from intra-abdominal infection and pelvic inflammatory disease patients after 48 hrs by agar dilution method; type: functional; how it was run: as §2
Clostridioides difficile [5] = assay: Bactericidal activity against Clostridium difficile isolated from intra-abdominal infection and pelvic inflammatory disease patients assessed as bacterial killing at MIC after 24 hrs by time kill analysis; type: functional; how it was run: as §3
Fusobacterium nucleatum [6] = assay: Bactericidal activity against beta lactamase-positive Fusobacterium nucleatum isolated from intra-abdominal infection and pelvic inflammatory disease patients assessed as bacterial killing at MIC after 24 hrs by time kill analysis; type: functional
How it was run: (§4)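 Anaerobic macrodilution time-kill. Inoculum from brucella blood plates, prepared and diluted in prereduced brucella broth inside the anaerobe chamber. Final 10^6 to 10^7 CFU/ml in prereduced brucella broth with 5% laked horse blood cells, 5 μg/ml hemin and 1 μg/ml vitamin K1. […] Shaken at 35°C for 48 h. Viable counts taken at 6, 12, 24 and 48 h. 99.9% kill taken as bactericidal.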

Anaerococcus tetradius = assay: Antimicrobial activity against Anaerococcus tetradius isolated from intra-abdominal infection and pelvic inflammatory disease patients after 48 hrs by agar dilution method; type: functional; how it was run: as §2
[7] = system: Bacteroides thetaiotaomicron; assay: Bactericidal activity against beta lactamase-positive Bacteroides thetaiotaomicron isolated from intra-abdominal infection and pelvic inflammatory disease patients assessed as bacterial killing at 2 times MIC after 48 hrs by time kill analysis; type: functional; how it was run: as §3
Phocaeicola vulgatus = assay: Antimicrobial activity against beta lactamase-positive Bacteroides vulgatus isolated from intra-abdominal infection and pelvic inflammatory disease patients after 48 hrs by agar dilution method; type: functional; how it was run: as §2
Bacteroides fragilis [8] = assay: Bactericidal activity against beta lactamase-positive Bacteroides fragilis isolated from intra-abdominal infection and pelvic inflammatory disease patients assessed as bacterial killing at 2 times MIC after 48 hrs by time kill analysis; type: functional; how it was run: as §3
Fusobacterium nucleatum [9] = assay: Antimicrobial activity against beta lactamase-positive Fusobacterium nucleatum isolated from intra-abdominal infection and pelvic inflammatory disease patients after 48 hrs by agar dilution method; type: functional; how it was run: as §2
Bacteroides fragilis [10] = assay: Antimicrobial activity against beta lactamase-positive Bacteroides fragilis isolated from intra-abdominal infection and pelvic inflammatory disease patients after 48 hrs by time kill analysis; type: functional; how it was run: as §1
Clostridium perfringens = assay: Antimicrobial activity against Clostridium perfringens isolated from intra-abdominal infection and pelvic inflammatory disease patients after 48 hrs by agar dilution method; type: functional
How it was run: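 CLSI agar dilution on brucella blood agar supplemented with laked sheep blood, hemin and vitamin K. Inoculum about 1 × 10^5 CFU/spot, applied by Steers replicator. Plates incubated 48 h at 35°C in an anaerobic glove box. MIC is the concentration giving marked growth reduction versus the anaerobic control plate. Standard QC strains included in each run.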

Finegoldia magna [11] = assay: Antimicrobial activity against Finegoldia magna isolated from intra-abdominal infection and pelvic inflammatory disease patients after 48 hrs by agar dilution method; type: functional; how it was run: as §2
Finegoldia magna [12] = assay: Bactericidal activity against beta lactamase-positive Finegoldia magna isolated from intra-abdominal infection and pelvic inflammatory disease patients assessed as bacterial killing at 2 times MIC after 48 hrs by time kill analysis; type: functional; how it was run: as §4
Fusobacterium varium = assay: Antimicrobial activity against Fusobacterium varium isolated from intra-abdominal infection and pelvic inflammatory disease patients after 48 hrs by agar dilution method; type: functional; how it was run: as §2
Prevotella buccae = assay: Antimicrobial activity against beta lactamase-positive Prevotella buccae isolated from intra-abdominal infection and pelvic inflammatory disease patients after 48 hrs by agar dilution method; type: functional; conditions: Segatella buccae; how it was run: as §2
Finegoldia magna [13] = assay: Bactericidal activity against beta lactamase-positive Finegoldia magna isolated from intra-abdominal infection and pelvic inflammatory disease patients assessed as 99.9% bacterial killing at 2 times MIC after 48 hrs by time kill analysis; type: functional, organism-based; how it was run: as §3
Parvimonas micra = assay: Antimicrobial activity against Micromonas micros isolated from intra-abdominal infection and pelvic inflammatory disease patients after 48 hrs by agar dilution method; type: functional; how it was run: as §2
[14] = system: Clostridium paraputrificum; assay: Antimicrobial activity against Clostridium paraputrificum isolated from intra-abdominal infection and pelvic inflammatory disease patients after 48 hrs by agar dilution method; type: functional; how it was run: as §2
Fusobacterium nucleatum [15] = assay: Bactericidal activity against beta lactamase-positive Fusobacterium nucleatum isolated from intra-abdominal infection and pelvic inflammatory disease patients assessed as bacterial killing at 2 times MIC after 48 hrs by time kill analysis; type: functional; how it was run: as §4
[16] = system: Enterocloster clostridioformis; assay: Antimicrobial activity against Clostridium clostridioforme isolated from intra-abdominal infection and pelvic inflammatory disease patients after 48 hrs by agar dilution method; type: functional; how it was run: as §2
Prevotella disiens = assay: Antimicrobial activity against beta lactamase-positive Prevotella disiens isolated from intra-abdominal infection and pelvic inflammatory disease patients after 48 hrs by agar dilution method; type: functional; how it was run: as §2
Clostridioides difficile [17] = assay: Bactericidal activity against Clostridium difficile isolated from intra-abdominal infection and pelvic inflammatory disease patients assessed as 99.9% bacterial killing at 2 times MIC after 48 hrs by time kill analysis; type: functional, organism-based; how it was run: as §3
[18] = system: Bacteroides thetaiotaomicron; assay: Antimicrobial activity against beta lactamase-positive Bacteroides thetaiotaomicron isolated from intra-abdominal infection and pelvic inflammatory disease patients after 48 hrs by agar dilution method; type: functional; how it was run: as §2
Thomasclavelia ramosa = assay: Antimicrobial activity against Clostridium ramosum isolated from intra-abdominal infection and pelvic inflammatory disease patients after 48 hrs by agar dilution method; type: functional; how it was run: as §2
Prevotella intermedia [19] = assay: Antimicrobial activity against beta lactamase-positive Prevotella intermedia isolated from intra-abdominal infection and pelvic inflammatory disease patients after 48 hrs by time kill analysis; type: functional; how it was run: as §1

C[C@@H](O)[C@H]1C(=O)N2C(C(=O)O)=C(S[C@@H]3CN[C@H](C(=O)Nc4cccc(C(=O)O)c4)C3)[C@H](C)[C@H]12
MIC (Fusobacterium nucleatum [1]): 0.008 µg/mL (≈ 0.0168 µM)
MIC (Porphyromonas gingivalis): ≤ 0.016 µg/mL
MIC (Clostridium cadaveris): ≤ 0.016 µg/mL
Activity (Clostridioides difficile [2]): 99%
MIC50 (Prevotella intermedia [3]): 0.03 µg/mL (≈ 0.0631 µM)
MIC90 (Prevotella intermedia [3]): 0.25 µg/mL (≈ 0.526 µM)
MIC [4]: ≤ 0.016 µg/mL
MIC50 [4]: ≤ 0.016 µg/mL
MIC90 [4]: 0.06 µg/mL (≈ 0.126 µM)
Activity (Clostridioides difficile [5]): 90%
Activity (Fusobacterium nucleatum [6]): 90%
MIC (Anaerococcus tetradius): 0.06 µg/mL (≈ 0.126 µM)
MIC50 (Anaerococcus tetradius): 0.06 µg/mL (≈ 0.126 µM)
Activity [7]: 99%
MIC50 (Phocaeicola vulgatus): 0.125 µg/mL (≈ 0.263 µM)
MIC90 (Phocaeicola vulgatus): 2 µg/mL (≈ 4.21 µM)
Activity (Bacteroides fragilis [8]): 99%
MIC (Fusobacterium nucleatum [9]): ≤ 0.016 µg/mL
MIC50 (Fusobacterium nucleatum [9]): ≤ 0.016 µg/mL
MIC90 (Fusobacterium nucleatum [9]): 0.03 µg/mL (≈ 0.0631 µM)
MIC (Bacteroides fragilis [10]): 0.25 µg/mL (≈ 0.526 µM)
MIC50 (Clostridium perfringens): 0.06 µg/mL (≈ 0.126 µM)
MIC90 (Clostridium perfringens): 0.125 µg/mL (≈ 0.263 µM)
MIC50 (Finegoldia magna [11]): 0.06 µg/mL (≈ 0.126 µM)
MIC90 (Finegoldia magna [11]): 0.06 µg/mL (≈ 0.126 µM)
Activity (Finegoldia magna [12]): 99%
MIC (Fusobacterium varium): 0.06 µg/mL (≈ 0.126 µM)
MIC50 (Fusobacterium varium): 0.06 µg/mL (≈ 0.126 µM)
MIC90 (Fusobacterium varium): 0.125 µg/mL (≈ 0.263 µM)
MIC50 (Prevotella buccae): 0.125 µg/mL (≈ 0.263 µM)
MIC90 (Prevotella buccae): 0.125 µg/mL (≈ 0.263 µM)
Activity (Finegoldia magna [13]): inactive
MIC50 (Parvimonas micra): 0.03 µg/mL (≈ 0.0631 µM)
MIC90 (Parvimonas micra): 0.125 µg/mL (≈ 0.263 µM)
MIC [14]: 0.125 µg/mL (≈ 0.263 µM)
Activity (Fusobacterium nucleatum [15]): 99%
MIC [16]: 1 µg/mL (≈ 2.1 µM)
MIC50 (Prevotella disiens): 0.06 µg/mL (≈ 0.126 µM)
MIC90 (Prevotella disiens): 0.25 µg/mL (≈ 0.526 µM)
Activity (Clostridioides difficile [17]): inactive
MIC [18]: 0.5 µg/mL (≈ 1.05 µM)
MIC50 [18]: 0.5 µg/mL (≈ 1.05 µM)
MIC90 [18]: 1 µg/mL (≈ 2.1 µM)
MIC (Thomasclavelia ramosa): 1 µg/mL (≈ 2.1 µM)
MIC50 (Thomasclavelia ramosa): 1 µg/mL (≈ 2.1 µM)
MIC (Prevotella intermedia [19]): 0.03 µg/mL (≈ 0.0631 µM)
